Assay results collected from several papers.
FLT3: Receptor-type tyrosine-protein kinase FLT3 (FLT3, Homo sapiens, UniProt P36888)
FLT3 N841I: Receptor-type tyrosine-protein kinase FLT3 (FLT3, Homo sapiens, UniProt P36888, N841I)

Structure (SMILES) | target | observed | mode | method | tested at | quantity | result
C#Cc1n[nH]c2c(-c3cn(C(C)c4ccccn4)c(=O)[nH]c3=O)cc(F)cc12 (centres unmarked) | FLT3 | enzyme activity | inhibitor | – | 1 µM | inhibition | 8%
Cn1cc(-c2cc(F)cc(N3CCn4c(cc5c4CCCC5)C3=O)c2CO)cc(Nc2ccc(N3CCN(C4COC4)CC3)cn2)c1=O | FLT3 | enzyme activity | inhibitor | – | 0.1 µM | inhibition | 12%
N#CC1(c2ccccn2)CCN(Cc2cc(C(=O)O)c(=O)n3ccccc23)CC1 | Receptor-type tyrosine-protein kinase FLT3 (FLT3, Homo sapiens, UniProt P36888, F691L/ITD) | cell-free assay | – | competition with immobilised ligand | 1 µM | remaining binding | 100%
COc1ncccc1-c1cnn2ccc(N3CCN(C(=O)OC(C)C)CC3)nc12 | FLT3 | binding | – | competition with immobilised ligand | 1 µM | remaining binding | 100%
Cc1nn(C)cc1-c1nc2c(N3CCN(Cc4ccc(Cl)cc4)CC3)c(Cl)cnc2[nH]1 | FLT3 N841I | binding | – | competition with immobilised ligand | 1 µM | remaining binding | 0%
O=c1[nH]c2ccccc2n1C1CCN(Cc2ccc(-c3[nH]c4cc5ncnc5cc4nc3-c3ccccc3)cc2)CC1 | FLT3 | cell-free assay | – | – | 0.5 µM | remaining signal | 94.6%
Nc1ncc(-c2nc(N3CCOCC3)nc(N3CCOCC3)n2)c(C(F)F)n1 | FLT3 N841I | binding | – | competition with immobilised ligand | 10 µM | remaining binding | 46%
C#Cc1n[nH]c2c(-c3cn([C@@H](C)c4ccccc4)c(=O)[nH]c3=O)cc(F)cc12 | FLT3 | enzyme activity | inhibitor | – | 0.1 µM | inhibition | 4.9%
CC(C)(C)c1cc(C=C(C#N)C#N)cc(Br)c1O | FLT3 | enzyme activity | inhibitor | – | 0.5 µM | remaining activity | 102%
Cn1cncc1[C@@](O)(COc1ccc(C#N)cc1-c1ccc(OC(F)(F)F)cc1)c1ccc(C#N)cc1 | Receptor-type tyrosine-protein kinase FLT3 (FLT3, Homo sapiens, UniProt P36888, ITD) | cell-free assay | – | competition with immobilised ligand | 1 µM | remaining binding | 89%
Cn1cc(-c2cccc(N3CCc4c(sc5c4CC(C)(C)C5)C3=O)c2CO)cc(Nc2ccncn2)c1=O | FLT3 | enzyme activity | inhibitor | – | 1 µM | inhibition | -6%
